Results collected from several papers.
Matrix: plasma

CONC(=O)c1cccc2c1cc(C)n2-c1nc2c(c(NCc3ccccc3)n1)CCCN2
MRT (male Sprague-Dawley rat; intravenous, 1 mg/kg, single dose): 3.6 h

COc1nc(-c2cccc(-c3ccccc3)c2C)ccc1CNCCNC(=O)CCCCCCCCCCC(=O)N1CCN(CCNC(=O)c2cc3c(=O)n4cccc(C)c4nc3n(CCc3cccs3)c2=N)CC1
MRT(0-inf) (male Sprague-Dawley rat; intravenous, 2 mg/kg): 5.1 h

O=C1CCC(N2Cc3cc(C4CCN(Cc5ccccc5)CC4)ccc3C2=O)C(=O)N1 (stereo not drawn)
MRT(0-inf) (male Sprague-Dawley rat; intravenous, 1 mg/kg): 4.13 h

COc1ccc(-c2coc3cc(O)cc(O)c3c2=O)cc1
MRT (rat; intravenous, 2 mg/kg): 0.27 h

C[C@H]1Oc2cc(cnc2N)-c2c(nn(C)c2C#N)CN(C)C(=O)c2ccc(F)cc21
MRT(0-inf) (male Sprague-Dawley rat; oral, 50 mg/kg, single dose): 25 h

C=CC(=O)N1CCC([C@@H]2CCNc3c(C(N)=O)c(-c4ccc(Oc5ccccc5)cc4)nn32)CC1
MRT(0-inf) (Sprague-Dawley rat; oral, 16 mg/kg): 3.93 h

C[C@@]12C[C@@]3(O)O[C@@H](O1)[C@]1(COC(=O)c4ccccc4)[C@H]3C[C@@]12O[C@@H]1O[C@H](CO)[C@@H](O)[C@H](O)[C@H]1O
MRT(0-inf) (male Sprague-Dawley rat; oral, 80 mg/kg): 10.9 h

C[C@H]1[C@@H](O)O[C@@H]2O[C@@]3(C)CC[C@H]4[C@H](C)CC[C@@H]1[C@@]24OO3
MRT(0-inf) (male Sprague-Dawley rat; oral, 10 mg/kg): 2.97 h

Nc1ccn([C@@H]2O[C@H](CO)[C@@H](O)C2(F)F)c(=O)n1
MRT(0-inf) (male Sprague-Dawley rat; intravenous, 5 mg/kg): 0.13 h

Cn1c(=O)c2[nH]cnc2n(C)c1=O
MRT(0-inf) (male Sprague-Dawley rat; intravenous, 22.5 mg/kg): 3.69 h

CCOc1c([C@H](C)n2nc(C)c3c(N)ncnc32)cc(Cl)c(F)c1[C@@H]1CNC(=O)C1
MRT(0-inf) (male Sprague-Dawley rat; oral, 2 mg/kg, single dose): 8.49 h

COc1cc(-c2cc(C(C)=O)n3ccccc23)c(OC)cc1Cn1ccnc1
MRT(0-t) (male Sprague-Dawley rat; oral, 5 mg/kg): 1.73 h

CC[C@@H]([C@H](C)O)n1ncn(-c2ccc(N3CCN(c4ccc(OC[C@@H]5CO[C@@](Cn6cncn6)(c6ccc(F)cc6F)C5)cc4)CC3)cc2)c1=O
MRT(0-inf) (Sprague-Dawley rat; oral, 40 mg/kg): 22.1 h

CC(=O)c1c(C)c2cnc(Nc3ccc(N4CCNCC4)cn3)nc2n(C2CCCC2)c1=O
MRT (male Sprague-Dawley rat; intravenous, 5 mg/kg): 2.5 h

COc1ccc(N(Cc2csc(-c3ccccc3)n2)C(=O)CCCCCC(=O)NO)cc1
MRT (female Sprague-Dawley rat; intravenous, 5 mg/kg): 0.39 h
